Experimental data taken from ChEMBL document CHEMBL4689842, “EUbOPEN Chemogenomics Library wave 1” (2021).
Several values for one entry are separate records, joined by “and”; a condition that tells them apart may be missing. Equal values may be shown once.

Test system: HEK-293T
Experiment: Multiplex assay against HEK293T;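 on Population Tubulin-Different-Phenotype (%): share of the cells with healthy nuclei that show this phenotype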
Type: toxicity, cell-based
Details: human
Summary of the method: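 Imaging took place on a CQ1 microscope at 37°C and 5% CO2 once compound had been added to live cells stained at seeding with Hoechst33342, BioTracker Green Microtubule Cytoskeleton Dye, MitoTracker Red and Annexin V Alexa Fluor 680. CellPathfinder machine-learning gating classed cells as Hoechst high-intensity objects or normal cells, classed normal cells as having healthy, pyknosed or fragmented nuclei, and classed pyknosed cells as mitotic or apoptotic. Tubulin, mitochondrial-mass and membrane-permeability phenotypes are per cents of the healthy-nucleus cells.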

[1] = 12 h, 10 µM, compound concentration 10 uM, replicate 1
[2] = 12 h, 10 µM, compound concentration 10 uM, replicate 2
[3] = 24 h, 10 µM, compound concentration 10 uM, replicate 1
[4] = 24 h, 10 µM, compound concentration 10 uM, replicate 2
[5] = 12 h, 1 µM, compound concentration 1 uM, replicate 1
[6] = 12 h, 1 µM, compound concentration 1 uM, replicate 2
[7] = 24 h, 1 µM, compound concentration 1 uM, replicate 1
[8] = 24 h, 1 µM, compound concentration 1 uM, replicate 2

CCN(CC)S(=O)(=O)Nc1cccc(-c2ccc3c(NC(=O)C4CC4)n[nH]c3c2)c1
Population Apoptotic (%) [1]: 14% and 17% | Population Fragmented Nuclei (%) [1]: 23% and 22% | Population Healthy Nuclei (%) [1]: 31% and 60% | Population Hoechst High Intensity Objects (%) [1]: 17% and 14% | Population Membrane Permeable-Phenotype (%) [1]: 7% and 4% | Population Mitochondria Different-Phenotype (%) [1]: 5% and 3% | Population Mitotic Cells (%) [1]: 85% and 82% | Population Normal (%) [1]: 82% and 85% | Population Pyknosed Nuclei (%) [1]: 45% and 17% | Population Tubulin-Different-Phenotype (%) [1]: 6% and 1% | Total Cell Count [1]: 531 and 471 | Population Apoptotic (%) [2]: 13% and 5% | Population Healthy Nuclei (%) [2]: 76% and 84% | Population Hoechst High Intensity Objects (%) [2]: 4% and 2% | Population Membrane Permeable-Phenotype (%) [2]: 1% and 0% | Population Mitotic Cells (%) [2]: 86% and 94% | Population Normal (%) [2]: 95% and 97% | Population Tubulin-Different-Phenotype (%) [2]: 10% and 4% | Total Cell Count [2]: 940 and 1848 | Population Apoptotic (%) [3]: 19% and 16% | Population Fragmented Nuclei (%) [3]: 22% and 21% | Population Healthy Nuclei (%) [3]: 34% and 70% | Population Hoechst High Intensity Objects (%) [3]: 14% and 9% | Population Membrane Permeable-Phenotype (%) [3]: 7% and 8% | Population Mitotic Cells (%) [3]: 80% and 83% | Population Normal (%) [3]: 85% and 90% | Total Cell Count [3]: 487 and 501 | Population Apoptotic (%) [4]: 4% and 8% | Population Healthy Nuclei (%) [4]: 67% and 71% | Population Hoechst High Intensity Objects (%) [4]: 4% and 6% | Population Membrane Permeable-Phenotype (%) [4]: 2% and 1% | Population Mitochondria Different-Phenotype (%) [4]: 22% | Population Mitotic Cells (%) [4]: 95% and 91% | Population Normal (%) [4]: 95% and 93%

COc1ccc(S(=O)(=O)N(CCO)c2ccccc2CN(C)C/C=C/c2ccc(Cl)cc2)cc1.O=P(O)(O)O
Population Apoptotic (%) [5]: 42% | Population Fragmented Nuclei (%) [5]: 11% | Population Healthy Nuclei (%) [5]: 28% | Population Hoechst High Intensity Objects (%) [5]: 16% | Population Membrane Permeable-Phenotype (%) [5]: 6% | Population Mitochondria Different-Phenotype (%) [5]: 79% | Population Mitotic Cells (%) [5]: 57% | Population Normal (%) [5]: 83% | Population Pyknosed Nuclei (%) [5]: 59% | Population Tubulin-Different-Phenotype (%) [5]: 87% | Total Cell Count [5]: 585 | Population Apoptotic (%) [6]: 35% | Population Fragmented Nuclei (%) [6]: 1% | Population Healthy Nuclei (%) [6]: 67% | Population Hoechst High Intensity Objects (%) [6]: 7% | Population Membrane Permeable-Phenotype (%) [6]: 3% | Population Mitochondria Different-Phenotype (%) [6]: 90% | Population Mitotic Cells (%) [6]: 64% | Population Normal (%) [6]: 92% | Population Pyknosed Nuclei (%) [6]: 30% | Population Tubulin-Different-Phenotype (%) [6]: 90% | Total Cell Count [6]: 929 | Population Apoptotic (%) [1]: 14% | Population Fragmented Nuclei (%) [1]: 11% | Population Healthy Nuclei (%) [1]: 67% | Population Hoechst High Intensity Objects (%) [1]: 8% | Population Membrane Permeable-Phenotype (%) [1]: 6% | Population Mitochondria Different-Phenotype (%) [1]: 9% | Population Mitotic Cells (%) [1]: 85% | Population Normal (%) [1]: 91% | Population Pyknosed Nuclei (%) [1]: 21% | Population Tubulin-Different-Phenotype (%) [1]: 25% | Total Cell Count [1]: 633 | Population Apoptotic (%) [2]: 13% | Population Fragmented Nuclei (%) [2]: 6% | Population Healthy Nuclei (%) [2]: 87% | Population Hoechst High Intensity Objects (%) [2]: 3% | Population Mitochondria Different-Phenotype (%) [2]: 21% | Population Mitotic Cells (%) [2]: 86% | Population Normal (%) [2]: 96% | Population Pyknosed Nuclei (%) [2]: 6% | Population Tubulin-Different-Phenotype (%) [2]: 36% | Total Cell Count [2]: 1412 | Population Apoptotic (%) [7]: 61% | Population Fragmented Nuclei (%) [7]: 13% | Population Healthy Nuclei (%) [7]: 25% | Population Hoechst High Intensity Objects (%) [7]: 18% | Population Membrane Permeable-Phenotype (%) [7]: 7% | Population Mitochondria Different-Phenotype (%) [7]: 81% | Population Mitotic Cells (%) [7]: 38% | Population Normal (%) [7]: 81% | Population Pyknosed Nuclei (%) [7]: 60% | Population Tubulin-Different-Phenotype (%) [7]: 85% | Total Cell Count [7]: 551 | Population Apoptotic (%) [8]: 43% | Population Fragmented Nuclei (%) [8]: 1% | Population Healthy Nuclei (%) [8]: 59% | Population Hoechst High Intensity Objects (%) [8]: 10% | Population Membrane Permeable-Phenotype (%) [8]: 2% | Population Mitochondria Different-Phenotype (%) [8]: 95% | Population Mitotic Cells (%) [8]: 56% | Population Normal (%) [8]: 89% | Population Pyknosed Nuclei (%) [8]: 38% | Population Tubulin-Different-Phenotype (%) [8]: 77% | Total Cell Count [8]: 913 | Population Apoptotic (%) [3]: 17% | Population Fragmented Nuclei (%) [3]: 8% | Population Healthy Nuclei (%) [3]: 80% | Population Hoechst High Intensity Objects (%) [3]: 6% | Population Membrane Permeable-Phenotype (%) [3]: 10% | Population Mitochondria Different-Phenotype (%) [3]: 8% | Population Mitotic Cells (%) [3]: 82% | Population Normal (%) [3]: 93% | Population Pyknosed Nuclei (%) [3]: 11% | Population Tubulin-Different-Phenotype (%) [3]: 31% | Total Cell Count [3]: 745 | Population Apoptotic (%) [4]: 5% | Population Fragmented Nuclei (%) [4]: 15% | Population Hoechst High Intensity Objects (%) [4]: 2% | Population Mitotic Cells (%) [4]: 94% | Population Normal (%) [4]: 97% | Population Pyknosed Nuclei (%) [4]: 4% | Population Tubulin-Different-Phenotype (%) [4]: 37% | Total Cell Count [4]: 2203

C=CCn1c(=O)c2cnc(Nc3ccc(N4CCN(C)CC4)cc3)nc2n1-c1cccc(C(C)(C)O)n1 [ADAVOSERTIB]
Population Apoptotic (%) [5]: 16% | Population Fragmented Nuclei (%) [5]: 23% | Population Healthy Nuclei (%) [5]: 36% | Population Hoechst High Intensity Objects (%) [5]: 14% | Population Membrane Permeable-Phenotype (%) [5]: 4% | Population Mitochondria Different-Phenotype (%) [5]: 3% | Population Mitotic Cells (%) [5]: 83% | Population Normal (%) [5]: 85% | Population Pyknosed Nuclei (%) [5]: 39% | Population Tubulin-Different-Phenotype (%) [5]: 2% | Total Cell Count [5]: 606 | Population Apoptotic (%) [6]: 13% | Population Fragmented Nuclei (%) [6]: 7% | Population Healthy Nuclei (%) [6]: 62% | Population Hoechst High Intensity Objects (%) [6]: 3% | Population Membrane Permeable-Phenotype (%) [6]: 3% | Population Mitochondria Different-Phenotype (%) [6]: 16% | Population Mitotic Cells (%) [6]: 86% | Population Normal (%) [6]: 96% | Population Pyknosed Nuclei (%) [6]: 30% | Population Tubulin-Different-Phenotype (%) [6]: 15% | Total Cell Count [6]: 1183 | Population Apoptotic (%) [1]: 12% | Population Fragmented Nuclei (%) [1]: 20% | Population Healthy Nuclei (%) [1]: 22% | Population Hoechst High Intensity Objects (%) [1]: 17% | Population Membrane Permeable-Phenotype (%) [1]: 16% | Population Mitochondria Different-Phenotype (%) [1]: 16% | Population Mitotic Cells (%) [1]: 87% | Population Normal (%) [1]: 82% | Population Pyknosed Nuclei (%) [1]: 56% | Population Tubulin-Different-Phenotype (%) [1]: 47% | Total Cell Count [1]: 637 | Population Apoptotic (%) [2]: 9% | Population Fragmented Nuclei (%) [2]: 15% | Population Healthy Nuclei (%) [2]: 27% | Population Hoechst High Intensity Objects (%) [2]: 2% | Population Membrane Permeable-Phenotype (%) [2]: 4% | Population Mitochondria Different-Phenotype (%) [2]: 32% | Population Mitotic Cells (%) [2]: 90% | Population Normal (%) [2]: 97% | Population Tubulin-Different-Phenotype (%) [2]: 70% | Total Cell Count [2]: 1182 | Population Apoptotic (%) [7]: 17% | Population Fragmented Nuclei (%) [7]: 22% | Population Healthy Nuclei (%) [7]: 46% | Population Hoechst High Intensity Objects (%) [7]: 9% | Population Membrane Permeable-Phenotype (%) [7]: 6% | Population Mitochondria Different-Phenotype (%) [7]: 5% | Population Mitotic Cells (%) [7]: 82% | Population Normal (%) [7]: 90% | Population Pyknosed Nuclei (%) [7]: 30% | Population Tubulin-Different-Phenotype (%) [7]: 6% | Total Cell Count [7]: 590 | Population Apoptotic (%) [8]: 16% | Population Fragmented Nuclei (%) [8]: 7% | Population Healthy Nuclei (%) [8]: 58% | Population Hoechst High Intensity Objects (%) [8]: 4% | Population Membrane Permeable-Phenotype (%) [8]: 5% | Population Mitochondria Different-Phenotype (%) [8]: 14% | Population Mitotic Cells (%) [8]: 83% | Population Normal (%) [8]: 95% | Population Pyknosed Nuclei (%) [8]: 33% | Population Tubulin-Different-Phenotype (%) [8]: 32% | Total Cell Count [8]: 1164 | Population Apoptotic (%) [3]: 21% | Population Fragmented Nuclei (%) [3]: 27% | Population Healthy Nuclei (%) [3]: 26% | Population Hoechst High Intensity Objects (%) [3]: 18% | Population Membrane Permeable-Phenotype (%) [3]: 12% | Population Mitochondria Different-Phenotype (%) [3]: 32% | Population Mitotic Cells (%) [3]: 78% | Population Normal (%) [3]: 81% | Population Pyknosed Nuclei (%) [3]: 46% | Population Tubulin-Different-Phenotype (%) [3]: 56% | Total Cell Count [3]: 609 | Population Apoptotic (%) [4]: 20% | Population Fragmented Nuclei (%) [4]: 15% | Population Healthy Nuclei (%) [4]: 39% | Population Hoechst High Intensity Objects (%) [4]: 3% | Population Membrane Permeable-Phenotype (%) [4]: 3% | Population Mitochondria Different-Phenotype (%) [4]: 53% | Population Mitotic Cells (%) [4]: 79% | Population Normal (%) [4]: 96% | Population Pyknosed Nuclei (%) [4]: 44% | Population Tubulin-Different-Phenotype (%) [4]: 80% | Total Cell Count [4]: 1042
